Assay [1] is filed under the species Cavia porcellus. Description: Inhibition of LTE4 (8 nM) induced contraction of guinea pig tracheal spirals at a concentration of 1 uM. The class given is functional, Trachea. The method in brief:
(§1)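 Paired tracheal spirals at 37 °C in Krebs gassed with 95% O2/5% CO2 under 2 g tension, given repeated LTE4 challenges of 10 min. Compound or vehicle added 10 min before a third challenge. % inhibition = (2nd − 3rd response)/2nd × 100, corrected by subtracting the vehicle value. Paired t test, n ≥ 4.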

For assay [2], the species on record is Cavia porcellus. Put plainly: Inhibition constant for the displacement of [3H]LTD4 on guinea pig lung parenchymal membranes. Also on record: species or system Lung parenchyma. The method in brief:
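Membranes from perfused lungs of male Hartley guinea pigs (300-400 g) in PIPES pH 7.5 with 10 mM CaCl2, 10 mM MgCl2, 2 mM cysteine and 2 mM glycine. 1 nM 3H-LTD4 at 22 °C for 30 min; nonspecific binding with 2 uM LTD4. Filtration, then scintillation counting. IC50 by nonlinear least squares, Ki by Cheng-Prusoff; mean of two experiments in duplicate.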
For orientation: Displacement assays read how much labelled ligand stays bound in the presence of the test substance.

The species named for assay [3] is Cavia porcellus. Description: Dissociation constant on guinea pig tracheal spirals utilizing LTE4 as agonist. The note with it: Trachea.
Assay [4] relates to Cavia porcellus. Description: Protection of conscious guinea pig lung function was determined by comparison of time required for the challenged animals to exhibit labored abdominal breathing after oral dose of 0.3 uM/kg. It counts as functional. The method in brief:
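Conscious guinea pigs pretreated with indomethacin (10 mg/kg ip) and propranolol (5 mg/kg ip). Compound in PEG400 (<10% v/v)/PBS given orally 180 min before a challenge of up to 5 min with aerosolized 60 uM LTD4. Time to abdominal dyspnea scored blind. % protection is taken against vehicle controls; no end point by 300 s counts as 100%. Unpaired t test.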

For assay [5], the species on record is Cavia porcellus. Description: Inhibition of LTE4 (8 nM) induced contraction of guinea pig tracheal spirals at a concentration of 0.33 uM. It counts as functional, Trachea. Summed up:
as §1

The species named for assay [6] is Cavia porcellus. Description: Inhibition of LTE4 (8 nM) induced contraction of guinea pig tracheal spirals at a concentration of 0.50 uM. The class given is functional, Trachea. Summed up: as §1

Molecules are shown by their SMILES.

Consider `COc1cc(C(=O)O)ccc1Cc1cn(C)c2ccc(C(=O)NCC3CCCC3)cc12`, for which, in the assay filed under Cavia porcellus [1], the Inhibition – broadly, the percentage by which the read-out fell short of the control – was found to be 33%. For the same compound, the affinity in the assay listed under Cavia porcellus [2], expressed as Ki, was 422 nM.
For the compound `COc1cc(C(=O)NS(=O)(=O)c2ccccc2C)ccc1Cn1cc(C)c2ccc(NC(=O)CC3CCCC3)cc21`, in the assay listed under Cavia porcellus [3], the Kb came out at 0.456 nM. The compound further came in with a Protection in the assay on Cavia porcellus [4] of 54%.
`CCCCOC(=O)Nc1ccc2ccn(Cc3ccc(C(=O)O)cc3OC)c2c1` yielded a Kb in the assay listed under Cavia porcellus [3] of 155 nM. Moreover, the Inhibition in the assay filed under Cavia porcellus [5] was determined as 25%; in the assay listed under Cavia porcellus [6], 54%.

For the origin of these results see ChEMBL document CHEMBL1125464, “1,3,6-trisubstituted indoles as peptidoleukotriene antagonists: benefits of a second, polar, pyrrole substituent” (J Med Chem, 1992).
